Assays:
[1] = Binding affinity to 5'-biotin-d [GCGTCCACCCTCCCTGCCCCGCCGCCCCCCCITCTCCCAGC]-3' i-motif DNA (unknown origin) by surface plasmon resonance assay
In short: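 SPR: biotinylated oligomers were captured on a neutravidin chip at ~1000 RU, with a blank reference cell. Running buffer was 20 mM MES pH 5.5, 100 mM KCl, 0.05% Tween-20 for the i-motif, or 50 mM Tris-HCl pH 7.4, 100 mM KCl for the G-quadruplex. Ligand was injected at 0–10 μM (six concentrations), with 200 s association and 300 s dissociation at 25 °C.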

[2] = Binding affinity to FAM-labeled 5'-biotin-d [GCGTCCACCCTCCCTGCCCCGCCGCCCCCCCITCTCCCAGC]-3' i-motif DNA (unknown origin) by microscale thermophoresis assay
In short: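 Microscale thermophoresis with DNA held constant at 1 µM. Compound serially diluted 3:4 from 10 µM over 12 points. Samples run in standard glass capillaries with LED and laser power both at 20%. KD derived by fitting.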

[3] = Binding affinity to 5'-biotin-d [GCGTCCACCCTCCCTGCCCCGCCGCCCCCCCITCTCCCAGC]-3' i-motif DNA (unknown origin) assessed as change in melting temperature at 10 uM by CD spectroscopy
In short: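 Oligomer 2 µM in BPES buffer pH 5.5, heated to 95 °C for 5 min, cooled slowly and held at 4 °C overnight. Ligand 10 µM. CD ellipticity followed at 288 nm from 25–95 °C (1 mm cuvette); Tm derived, ΔTm against DNA alone.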

[4] = Binding affinity to 5'-biotin-d [GCGTCCACCCTCCCTGCCCCGCCGCCCCCCCITCTCCCAGC]-3' i-motif DNA (unknown origin) assessed as decrease in positive peak by CD spectroscopy; settings: dose 2-10 equiv
In short: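 CD spectra: oligomers at 2 μM final, in BPES pH 5.5 (i-motif) or Tris-HCl pH 7.4 (G-quadruplex). Samples were annealed (95 °C 5 min, slow cool, 4 °C overnight), then titrated with increasing compound. Spectra were recorded at 25 °C over 230–330 nm in a 1 mm cuvette, buffer-subtracted, averaged and smoothed.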

[5] = Binding affinity to 5'-FAM-GCGTCCACCCTCCCTGCCCCGCCGCCCCCCCTTCTCCCAGC-TAMRA-3' i-motif DNA (unknown origin) assessed as unfolding i-motif structure by measuring reduction in I585/I518 ratio by FRET assay; settings: dose 2-10 equiv
In short: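 FRET probe: i-motif oligonucleotide dual-labelled with FAM donor and TAMRA acceptor, 10 µM in 30 mM BPES buffer with 1 mM EDTA, KCl, thermally annealed. Compound was added in equal volume at increasing concentrations. Emission was scanned 500–700 nm and corrected for the compound's own signal. Read-out was the I585/I518 ratio, with the titration run at pH 6.2.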

[6] = system: MCF7; assay: Binding affinity to wild type PDGFRbeta promoter (unknown origin) in human MCF7 cells after 48 hrs by dual luciferase reporter assay; type: cell-based
In short: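 MCF-7 cells were transfected with 200 ng psiCHECK2 plasmid carrying the wild-type PDGFR-β promoter. After 4 h, compound was added at various concentrations and cells were incubated 48 h at 37 °C. Cells were washed with cold PBS and dual-luciferase signals read for 10 s. Renilla activity was normalised to firefly.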

[7] = system: MCF7; assay: Cytotoxicity against human MCF7 cells assessed as reduction in cell viability after 48 hrs by MTT assay; type: functional, cell-based; settings: MCF7, 48 h
In short: (§1)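 MTT assay: cells seeded at 5.0 × 10³/well, grown 12 h, then exposed to graded compound concentrations for 48 h at 37 °C/5% CO2. 2.5 mg/mL MTT was added for 4 h, formazan dissolved in DMSO, and absorbance read at 570 nm. Each dose in triplicate; IC50 from percent survival versus negative control.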

[8] = system: HEK293; assay: Cytotoxicity against HEK293 cells assessed as reduction in cell viability after 48 hrs by MTT assay; type: cell-based; settings: Homo sapiens, HEK293, 48 h; in short: as §1
[9] = system: MCF7; assay: Induction apoptosis in human MCF7 cells incubated for 24 hrs by Annexin-FTTC/PI staining based flow cytometric analysis; type: functional, cell-based; settings: dose 1.25-5 µM
[10] = system: MCF7; assay: Antitumour activity against human MCF7 cells xenografted in nude BALB/c mouse assessed as tumour growth inhibition at 2.5 mg/kg, ip administered for 34 days relative to control; type: functional; settings: 816 h, time 34 day, read-out: TGI
[11] = system: MCF7; assay: Antitumour activity against human MCF7 cells xenografted in nude BALB/c mouse assessed as tumour growth inhibition at 5 mg/kg, ip administered for 34 days relative to control; type: functional; settings: 816 h, time 34 day, read-out: TGI
[12] = system: MCF7; assay: Antitumour activity against human MCF7 cells xenografted in nude BALB/c mouse assessed as tumour volume at 5 mg/kg, ip administered for 34 days (reference value: 1530 mm3); type: functional; settings: time 34 day
[13] = system: MCF7; assay: Antitumour activity against human MCF7 cells xenografted in nude BALB/c mouse assessed as tumour volume at 10 mg/kg, ip administered for 34 days (reference value: 1530 mm3); type: functional; settings: time 34 day
[14] = Toxicity in nude BALB/c mouse xenografted with human MCF7 cells assessed as kidney weight at 2.5 to 10 mg/kg, ip administered for 34 days; type: organism-based; settings: in vivo, 816 h, dose 2.5-10 mg/kg, time 34 day
In short: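 Nude BALB/c females bearing subcutaneous MCF-7 xenografts were dosed ip once daily for 34 days at 2.5, 5.0 or 10 mg/kg, with saline vehicle (100 µL) as control. Body weight was recorded every 2 days. After euthanasia by cervical dislocation, heart, liver, spleen and kidney were removed and weighed.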

[15] = system: MCF7; assay: Induction apoptosis in human MCF7 cells assessed as viable cells at 2.5 uM incubated for 24 hrs by Annexin-FTTC/PI staining based flow cytometric analysis (reference value: 99.7%); type: functional; settings: read-out: Activity
[16] = system: MCF7; assay: Induction apoptosis in human MCF7 cells assessed as viable cells at 5 uM incubated for 24 hrs by Annexin-FTTC/PI staining based flow cytometric analysis (reference value: 99.7%); type: functional; settings: read-out: Activity
[17] = system: MCF7; assay: Induction apoptosis in human MCF7 cells assessed as early apoptotic cells at 1.25 uM incubated for 24 hrs by Annexin-FTTC/PI staining based flow cytometric analysis (reference value: 0.28%); type: functional
[18] = system: MCF7; assay: Induction apoptosis in human MCF7 cells assessed as early apoptotic cells at 2.5 uM incubated for 24 hrs by Annexin-FTTC/PI staining based flow cytometric analysis (reference value: 0.28%); type: functional
[19] = system: MCF7; assay: Induction apoptosis in human MCF7 cells assessed as late apoptotic cells at 2.5 uM incubated for 24 hrs by Annexin-FTTC/PI staining based flow cytometric analysis (reference value: 0%); type: functional
[20] = system: MCF7; assay: Induction apoptosis in human MCF7 cells assessed as late apoptotic cells at 5 uM incubated for 24 hrs by Annexin-FTTC/PI staining based flow cytometric analysis (reference value: 0%); type: functional
[21] = system: MCF7; assay: Induction apoptosis in human MCF7 cells assessed as necrotic cells at 1.25 uM incubated for 24 hrs by Annexin-FTTC/PI staining based flow cytometric analysis (reference value: 0.11%); type: functional
[22] = system: MCF7; assay: Induction apoptosis in human MCF7 cells assessed as necrotic cells at 2.5 uM incubated for 24 hrs by Annexin-FTTC/PI staining based flow cytometric analysis (reference value: 0.11%); type: functional

Kd [1]: 3.12 µM
Kd [2]: 4.52 µM
ΔTm [3]: -16.7 °C
Activity [4]: Dose-dependent effect
Activity [5]: Dose-dependent effect
SMILES: Cc1ccc2c(c1)c(=O)c1cc(C(=O)NCCCN(C)CCCN3C(=O)c4cccc5c(N6CCN(C)CC6)ccc(c45)C3=O)ccc1n2-c1ccc(C(=O)NCCCN(C)CCCN2C(=O)c3cccc4c(N5CCN(C)CC5)ccc(c34)C2=O)cc1
Activity [6]: Dose-dependent effect
IC50 [7]: 4.69 µM
IC50 [8]: > 50 µM
Activity [9]: Dose-dependent effect
inhibition in vivo at 2.5 mg/kg [10]: 34.9%
inhibition in vivo at 5 mg/kg [11]: 47.6%
Activity [12]: 780 mm3
Activity [13]: 640.2 mm3
Activity [14]: Non-Toxic
viability at 2.5 µM [15]: 71.4%
viability at 5 µM [16]: 13%
Activity [17]: 7.38%
Activity [18]: 26.1%
Activity [19]: 1.96%
Activity [20]: 51.1%
Activity [21]: 0.43%
Activity [22]: 0.49%

From ChEMBL document CHEMBL4715918, “Syntheses and evaluation of acridone-naphthalimide derivatives for regulating oncogene PDGFR-β expression” (Bioorg Med Chem, 2021)
